Active and inactive are the calls of the source. The rule behind the calls is not given here.
What was measured:
[1] = target: T1, Orphan methyltransferase M.SssI (Spiroplasma monobiae, UniProt P15840); assay: Competitive inhibition of Spiroplasma sp. MQ1 SssI methyltransferase using pUC18 as substrate measured for 10 mins by Dixon plot analysis
Method in brief: (§1)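 M.SssI reaction in 10 mM Tris-HCl pH 7.9 with 50 mM NaCl, 10 mM DTT, 2 mM [3H]CH3-SAM, 1 U enzyme and pUC18 plasmid (0.1, 0.5 or 1 µg). Run at 37 °C for 1, 3, 5 and 10 min with inhibitor present to get initial rates V0 (nM/min). Ki taken from Dixon plot. Reactions repeated twice.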

[2] = target: T1, Orphan methyltransferase M.SssI; assay: Non-competitive inhibition of Spiroplasma sp. MQ1 SssI methyltransferase using pUC18 as substrate measured for 10 mins by Dixon plot analysis; method in brief: as §1
[3] = target: T1, Orphan methyltransferase M.SssI; assay: Inhibition of Spiroplasma sp. MQ1 SssI methyltransferase-mediated DNA cytosine methylation using pUC18 as substrate and [3H]CH3-SAM measured up to 10 mins
Method in brief: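 Tritium-incorporation assay with SssI methyltransferase, pUC18 plasmid (0.1–1 µg) and 2 mM [3H]CH3-SAM. Buffer is 10 mM Tris-HCl pH 7.9, 50 mM NaCl, 10 mM DTT. Sampled at 1, 3, 5 and 10 min at 37 °C to give initial velocity V0. Reactions done twice.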

[4] = target: T2, DNA (cytosine-5)-methyltransferase 1 (Homo sapiens, UniProt P26358); assay: Inhibition of DNMT1 in human HeLa cell nuclear extract assessed as methylated substrate level by ELISA
T2 sequence (P26358 whole entry): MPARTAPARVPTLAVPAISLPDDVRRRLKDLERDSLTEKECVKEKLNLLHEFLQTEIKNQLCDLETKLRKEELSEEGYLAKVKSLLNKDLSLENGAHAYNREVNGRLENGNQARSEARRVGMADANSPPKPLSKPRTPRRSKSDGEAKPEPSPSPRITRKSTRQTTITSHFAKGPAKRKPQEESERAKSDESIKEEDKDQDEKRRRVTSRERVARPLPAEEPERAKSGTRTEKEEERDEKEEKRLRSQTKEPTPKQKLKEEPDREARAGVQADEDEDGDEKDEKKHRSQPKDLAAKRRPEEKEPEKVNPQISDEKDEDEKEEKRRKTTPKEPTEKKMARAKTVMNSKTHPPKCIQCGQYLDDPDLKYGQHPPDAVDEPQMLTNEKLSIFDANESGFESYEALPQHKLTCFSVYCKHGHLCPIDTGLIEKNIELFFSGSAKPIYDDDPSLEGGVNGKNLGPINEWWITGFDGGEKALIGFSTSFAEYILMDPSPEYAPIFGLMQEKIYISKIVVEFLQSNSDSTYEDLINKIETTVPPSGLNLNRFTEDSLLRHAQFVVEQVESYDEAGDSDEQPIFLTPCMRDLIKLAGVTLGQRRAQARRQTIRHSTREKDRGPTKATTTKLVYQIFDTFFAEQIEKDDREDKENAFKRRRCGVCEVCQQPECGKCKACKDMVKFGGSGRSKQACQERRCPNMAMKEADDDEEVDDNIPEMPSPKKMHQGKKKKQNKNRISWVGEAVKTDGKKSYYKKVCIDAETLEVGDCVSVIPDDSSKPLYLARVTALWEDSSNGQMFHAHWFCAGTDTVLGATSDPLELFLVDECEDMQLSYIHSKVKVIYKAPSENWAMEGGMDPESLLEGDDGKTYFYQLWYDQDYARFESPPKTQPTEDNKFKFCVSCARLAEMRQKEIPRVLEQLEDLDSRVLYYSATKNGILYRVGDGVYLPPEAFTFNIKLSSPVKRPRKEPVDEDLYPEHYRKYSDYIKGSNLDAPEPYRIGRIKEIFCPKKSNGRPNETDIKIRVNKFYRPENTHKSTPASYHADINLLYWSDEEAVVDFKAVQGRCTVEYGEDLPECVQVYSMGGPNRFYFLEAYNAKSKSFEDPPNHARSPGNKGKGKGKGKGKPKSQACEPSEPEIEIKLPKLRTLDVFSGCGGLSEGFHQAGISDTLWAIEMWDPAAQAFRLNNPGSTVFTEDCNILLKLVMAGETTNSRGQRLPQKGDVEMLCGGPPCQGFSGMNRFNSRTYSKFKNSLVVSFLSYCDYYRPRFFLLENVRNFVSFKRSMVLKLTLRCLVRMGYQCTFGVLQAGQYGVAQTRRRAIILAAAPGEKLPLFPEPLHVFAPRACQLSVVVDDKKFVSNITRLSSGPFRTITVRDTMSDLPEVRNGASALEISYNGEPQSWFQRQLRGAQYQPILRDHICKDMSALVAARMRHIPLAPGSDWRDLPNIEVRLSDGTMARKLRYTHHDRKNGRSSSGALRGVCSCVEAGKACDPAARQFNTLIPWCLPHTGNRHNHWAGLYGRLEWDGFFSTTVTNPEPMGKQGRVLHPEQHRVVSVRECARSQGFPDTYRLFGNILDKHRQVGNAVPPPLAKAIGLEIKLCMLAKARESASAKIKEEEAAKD

[5] = target: T2, DNA (cytosine-5)-methyltransferase 1; assay: Inhibition of DNMT1 in human HeLa cell nuclear extract assessed as methylated substrate level at 10 uM by ELISA
Method in brief: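 HeLa nuclear extract (cells grown to 80% confluency; protein by Bradford) with hemimethylated DNA substrate, incubated 1 h with or without inhibitor. Methylated product detected by ELISA with anti-5-methylcytosine antibody, colorimetric read-out at 450 nm. Each experiment repeated twice.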

HeLa = assay: Inhibition of DNA methylation in human HeLa cells assessed as reduction of 5-methylcytosine level using [gamma-32P]ATP after 72 hrs; type: functional, cell-based
Method in brief: (§2)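 HeLa (RPMI-1640) and HEK293 (DMEM) cells, medium with 10% FBS, antibiotics and vitamin mix. Seeded at 1.25 × 10⁵ per well and exposed 72 h at 37 °C, 5% CO2 to 1, 10 or 100 µM. DNA digested with micrococcal nuclease and spleen phosphodiesterase, then 5'-labelled with [γ-32P]ATP and T4 polynucleotide kinase. 3'-phosphate removed with nuclease P1. Nucleotides resolved by 2D cellulose TLC. Methylation given as m5C/(m5C+dC+dT) × 100.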

HEK293 = assay: Inhibition of DNA methylation in human HEK293 cells assessed as reduction of 5-methylcytosine level using [gamma-32P]ATP after 72 hrs; type: cell-based; conditions: HEK293, 72 h; method in brief: as §2
[6] = target: T2, DNA (cytosine-5)-methyltransferase 1; assay: Inhibition of DNMT1 in human HeLa cells assessed as 2'-deoxyadenosine phosphate level by two-dimensional thin layer chromatography analysis; type: cell-based; conditions: in the assay text read “5-methylcytosine level” for “2'-deoxyadenosine phosphate level”; method in brief: as §2
[7] = target: T2, DNA (cytosine-5)-methyltransferase 1; assay: Inhibition of DNMT1 in human HeLa cells assessed as 5-methyl-2'-deoxycytosine phosphate level by two-dimensional thin layer chromatography analysis; type: cell-based; method in brief: as §2
[8] = target: T2, DNA (cytosine-5)-methyltransferase 1; assay: Inhibition of DNMT1 in human HeLa cells assessed as 2'-deoxycytosine phosphate level by two-dimensional thin layer chromatography analysis; type: cell-based; method in brief: as §2
[9] = target: T2, DNA (cytosine-5)-methyltransferase 1; assay: Inhibition of DNMT1 in human HeLa cells assessed as 2'-deoxytymidine phosphate level by two-dimensional thin layer chromatography analysis; type: cell-based; method in brief: as §2
[10] = target: T2, DNA (cytosine-5)-methyltransferase 1; assay: Inhibition of DNMT1 in human HeLa cells assessed as 2'-deoxyguanosine phosphate level by two-dimensional thin layer chromatography analysis; type: cell-based; method in brief: as §2
[11] = target: T1, Orphan methyltransferase M.SssI; assay: Uncompetitive inhibition of Spiroplasma sp. MQ1 SssI methyltransferase using pUC18 as substrate measured for 10 mins by Cornish-Bowden's plot analysis
Method in brief: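 M.SssI reaction in 10 mM Tris-HCl pH 7.9 with 50 mM NaCl, 10 mM DTT, 2 mM [3H]CH3-SAM, 1 U enzyme and pUC18 (0.1, 0.5 or 1 µg). Run at 37 °C for 1–10 min to get V0. Ki' obtained by Cornish-Bowden method, plotting S/V against inhibitor concentration. Duplicates.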

[12] = target: T2, DNA (cytosine-5)-methyltransferase 1; assay: Inhibition of DNMT1 in human HeLa cell nuclear extract assessed as methylated substrate level at 100 uM by ELISA

T1 sequence (P15840 whole entry): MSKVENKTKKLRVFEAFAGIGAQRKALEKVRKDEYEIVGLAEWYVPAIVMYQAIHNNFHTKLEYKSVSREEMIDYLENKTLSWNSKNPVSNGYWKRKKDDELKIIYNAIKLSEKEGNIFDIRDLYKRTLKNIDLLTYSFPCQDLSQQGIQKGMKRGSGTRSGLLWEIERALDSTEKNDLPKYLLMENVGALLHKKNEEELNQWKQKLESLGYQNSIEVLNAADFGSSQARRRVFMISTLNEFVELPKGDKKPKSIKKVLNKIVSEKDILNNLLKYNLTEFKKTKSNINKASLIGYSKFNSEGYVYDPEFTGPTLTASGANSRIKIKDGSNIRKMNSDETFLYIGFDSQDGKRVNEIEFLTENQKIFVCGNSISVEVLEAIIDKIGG

CCCCNCc1c[nH]c(=O)nc1NCc1ccco1
Ki [1]: 960 µM

O=c1nc(NCc2ccccc2[N+](=O)[O-])cc[nH]1
Ki [2]: 6400 µM

O=C1N=C(NCc2ccco2)NCN1
IC50 [3]: 2.73 µM | Ki [1]: 0.7 µM | IC50 [4]: 22 µM | inhibition [4]: Dose-dependent effect | inhibition [5]: 55% | IC50 (HeLa): 26 µM | IC50 (HEK293): 75 µM | inhibition [6]: Active | inhibition [7]: Active | inhibition [8]: Active | inhibition [9]: Active | inhibition [10]: Active

O=C(O[C@@H]1Cc2c(O)cc(O)cc2O[C@@H]1c1cc(O)c(O)c(O)c1)c1cc(O)c(O)c(O)c1 [EPIGALOCATECHIN GALLATE]
Ki [1]: 0.028 µM | inhibition [5]: 42%

O=Cc1c[nH]c(=O)nc1NCc1ccco1
Ki [1]: 83 µM

Cc1ccc(S(=O)(=O)Nc2cc[nH]c(=O)n2)cc1
Ki [1]: 550 µM

C/C=N/c1cc[nH]c(=O)n1
Ki [11]: 5600 µM

O=c1nc(NCc2ccccc2)c(CO)c[nH]1
Ki [1]: 135 µM

O=c1ncc(CS(=O)(=O)O)c(NCc2ccccc2)[nH]1
Ki [1]: 33 µM

O=c1nc(NCc2ccco2)ccn1[C@H]1C[C@H](O)[C@@H](CO)O1
Ki [1]: 170 µM

Cc1ccc(CNc2cc[nH]c(=O)n2)cc1
Ki [1]: 26 µM

O=c1nc(NCc2ccco2)cc[nH]1
Ki [1]: 70 µM

O=c1nc(NCc2ccccc2)cc[nH]1
Ki [1]: 10 µM | IC50 (HeLa): 31 µM | IC50 (HEK293): > 100 µM | inhibition [6]: Active | inhibition [7]: Active | inhibition [8]: Active | inhibition [9]: Active | inhibition [10]: Active

O=C1N=C(NCc2ccccc2)NCN1
Ki [1]: 20 µM

CCCCNc1ccnc(=O)[nH]1
Ki [11]: 1000 µM

O=Cc1cnc(=O)[nH]c1NCc1ccccc1
Ki [1]: 35 µM

Cc1cn([C@H]2C[C@H](O)[C@@H](CO)O2)c(=O)nc1NCc1ccco1
Ki [1]: 250 µM

Cc1c[nH]c(=O)nc1NCc1ccccc1
Ki [1]: 3.6 µM

Nc1nc[nH]c(=O)n1
Ki [1]: 5500 µM

O=C(O)[C@H](Cc1c[nH]c2ccccc12)N1C(=O)c2ccccc2C1=O
Ki [1]: 0.23 µM | inhibition [12]: 11%

CCNc1cc[nH]c(=O)n1
Ki [11]: 6000 µM

O=c1nc(NCc2ccco2)c(CO)c[nH]1
Ki [1]: 440 µM

O=c1nc(NCc2ccc(CO)o2)cc[nH]1
Ki [1]: 700 µM

CC(=O)OCc1c[nH]c(=O)nc1NCc1ccco1
Ki [1]: 50 µM

O=c1nc(NCc2cccnc2)cc[nH]1
Ki [1]: 400 µM

CC/C=N/c1cc[nH]c(=O)n1
Ki [11]: 3400 µM

Cc1c[nH]c(=O)nc1NCc1ccco1
Ki [1]: 15 µM | IC50 (HeLa): 88 µM | IC50 (HEK293): > 100 µM

CCC/C=N/c1cc[nH]c(=O)n1
Ki [11]: 800 µM

CC(=O)OCc1c[nH]c(=O)nc1NCc1ccccc1
Ki [1]: 23 µM

O=c1ncc(CS(=O)(=O)O)c(NCc2ccco2)[nH]1
Ki [1]: 112 µM

Reference: ChEMBL document CHEMBL2062450, “New cytosine derivatives as inhibitors of DNA methylation” (Eur J Med Chem, 2012)
